In brackets after ≈: the same amount, converted by molar mass.
What was measured:
[1] = Aqueous solubility of ATXP and ATX at 25 °C, by HPLC; type: physicochemical; details: for solubility at 1 h: 25 °C, thermodynamic from solid
Procedure, shortened: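 Excess solid was added to 1 mL of ultrapure water, 0.9% NaCl (pH 7.4) or PBS (pH 7.4) and held at 25 °C. Samples were taken at 1, 24 and 48 h, filtered (0.22 μm) and quantified by HPLC (C18; 75% methanol/water with 1% TFA; 1 mL/min; 350 nm). Experiments were repeated three times and reported as mean ± SD.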

[2] = test system: focal cerebral ischemia-reperfusion injury (MCAO); experiment: Neurological deficit; type: in vivo, Sprague-Dawley rats; details: edaravone 6 mg/kg iv, single dose, P = 0.4298
[3] = test system: focal cerebral ischemia-reperfusion injury (MCAO); design: species or system Sprague-Dawley rats; details: rat, in vivo
[4] = 9 (b3); cited from earlier work

In the case of `Oc1ccc(-c2cc(=S)ss2)cc1` [ATX, 5-(4-hydroxyphenyl)-3H-1,2-dithiole3-thione], the solubility at 1 h ([1]; 0.9% NaCl solution, pH 7.4, saline or isotonic) is reported as under 0.8 µg/mL, the solubility at 1 h ([1]; PBS, pH 7.4, aqueous buffer) is reported as under 0.8 µg/mL and the solubility at 1 h ([1]; ultrapure water, water) is reported as 0.8 ± 0.02 µg/mL (≈ 3.53 µM).

For `CC1=NN(c2ccccc2)C(=O)C1` [edaravone], the “neurological deficit score, 24 h vs 0 h after reperfusion” value [2] was “did not exhibit increased neurological scores”, the “infarct volume vs vehicle” value [3] was “significant reductions in infarct volume” and the “solubility in saline, in words” value ([1]; saline (0.9%)) was “freely soluble”.

For `COc1ccc(-c2cc(=S)ss2)cc1` [ATT, Anethol trithione], the water solubility [4] is given as 0.38 µg/mL (≈ 1.58 µM).
